Measurements pooled from the literature.
Lines come from different studies, so protocols differ.
RET V804M: Proto-oncogene tyrosine-protein kinase receptor Ret (RET, Homo sapiens, UniProt P07949, V804M)
RET M918T: Proto-oncogene tyrosine-protein kinase receptor Ret (RET, Homo sapiens, UniProt P07949, M918T)
RET: Proto-oncogene tyrosine-protein kinase receptor Ret (RET, Homo sapiens, UniProt P07949)
RET V804L: Proto-oncogene tyrosine-protein kinase receptor Ret (RET, Homo sapiens, UniProt P07949, V804L)

Compound | target | assay | setting | quantity | value
O=C(NCc1ncc(C(F)(F)F)cc1Cl)c1ccc2c(c1)C1(CCS(=O)(=O)CC1)[C@@H](C1CC1)N2S(=O)(=O)c1ccc(F)cc1 | RET V804M | cell-free assay, competition with immobilised ligand | 1 µM | remaining binding | 100%
Cc1cc(NC(=O)c2cccc3cc(-c4cccc5[nH]nc(N)c45)ccc23)ccc1F | RET V804M | enzyme activity, inhibitor | 0.1 µM | activity vs control | 117%
CCC(=N\O)/C(C)=C/c1ccc(F)cc1 | RET M918T | cell-free assay, competition with immobilised ligand | 1 µM | remaining binding | 100%
C#Cc1cccc(Nc2ncnc3cc(OCCOC)c(OCCOC)cc23)c1 | RET | cell-free assay | 0.5 µM | remaining signal | 48.6%
COc1cc(-c2cc(-c3ccc(N4CCNCC4)cc3)cnc2N)cc(OC)c1OC | RET V804L | enzyme activity, inhibitor | 1 µM | inhibition | 5%
COCCOc1nc(-c2ccc(Cl)nc2)nc2c1CN(C(=O)c1ncn3ccccc13)CC2 | RET V804M | cell-free assay, competition with immobilised ligand | 0.1 µM | remaining binding | 89%
CNCc1ccc(-c2cc(-c3nc(-c4ccc(S(=O)(=O)C(C)C)cc4)cnc3N)on2)cc1 | RET | enzyme activity, inhibitor | 2 µM | inhibition | 42%
COc1ccc(COc2ccc(Cc3cnc(N)nc3N)cc2OC)cc1 | RET | cell-free assay | 0.5 µM | remaining signal | 108%
CS(=O)(=O)N1CCCC(NC(=O)[C@H](CCC2CCCCC2)NC(=O)c2ccc(CNc3ncnc4c3nnn4-c3ccccc3)cc2)C1 (some centres unmarked) | RET M918T | cell-free assay, competition with immobilised ligand | 0.1 µM | remaining binding | 93%
CN(C)c1nccc(-c2cnn3ncccc23)n1 | RET M918T | binding | 1 µM | remaining binding | 97%
Cc1ccc(NC(=O)Nc2cc3c(cc2Oc2ccccc2)n(C)c(=O)n3C)cc1C | RET | enzyme activity, inhibitor, radiometric | 10 µM | remaining activity | 128%
Cc1c(NC(=O)c2cc(C(N)=O)nc3cc(F)ccc23)c(C(F)(F)F)nn1Cc1ccc(C(C)(C)C)cc1 | RET V804M | cell-free assay, competition with immobilised ligand | 1 µM | remaining binding | 100%
COc1cccc(Nc2nc(C)c(C(=O)Nc3ccc4c(c3)OCO4)s2)c1 | RET | enzyme activity, inhibitor, radiometric | 0.1 µM | remaining activity | 129%
Cc1ccc(C(=O)Nc2ccc(CN3CCN(C)CC3)c(C(F)(F)F)c2)cc1C#Cc1cnc2cccnn12 | RET V804M | enzyme activity | 23.5 nM | remaining activity | 8.4%
CS(=O)(=O)CCNCc1ccc(-c2ccc3ncnc(Nc4ccc(OCc5cccc(F)c5)c(Cl)c4)c3c2)o1 | RET | cell-free assay | 0.5 µM | remaining signal | 99.8%
C[C@@H]1CCN(c2nccc(-c3cnn4ncccc34)n2)C1 | RET V804M | binding | 1 µM | remaining binding | 88%
CC/C(=N\NC(=O)NCc1cccc(O)c1)c1ccc(O)c(C)c1O | Proto-oncogene tyrosine-protein kinase receptor Ret (RET, Homo sapiens, UniProt P07949, S891A) | enzyme activity, inhibitor | 0.1 µM | inhibition | 6.2%
CC(=O)OCc1cnc(C)c2oc(=Nc3ccc(F)cc3)c(C(=O)Nc3ccc4c(c3)OCO4)cc12 | RET | enzyme activity, inhibitor, radiometric | 0.1 µM | remaining activity | 121%
c1cnn2ncc(-c3ccnc(N4CCC45COC5)n3)c2c1 | RET V804M | binding | 1 µM | remaining binding | 100%

Compound | target | assay | setting | quantity | value
CCS(=O)(=O)c1cc2cc(C[C@](O)(CC(C)(C)c3ccc(F)cc3C(N)=O)C(F)(F)F)[nH]c2cn1 | RET V804L | cell-free assay, competition with immobilised ligand | 1 µM | remaining binding | 100%
CC1CCCN1c1nccc(-c2cnn3ncccc23)n1 (centres unmarked) | RET V804L | binding | 1 µM | remaining binding | 85%
CC(=O)c1cccc(NC(=O)Cc2csc(NC(=O)Nc3cccc(Cl)c3)n2)c1 | RET | enzyme activity, inhibitor, radiometric | 10 µM | remaining activity | 92.6%
Cc1ccc(NC(=O)c2ccc(C)c(C(F)(F)F)c2)cc1C#Cc1nn(C2CCC(O)CC2)c2ncnc(N)c12 (centres unmarked) | RET V804M | cell-free assay | 10 µM | remaining signal | -2%
Cc1cnn2ncc(-c3ccnc(N(C)C)n3)c2c1 | RET V804M | binding | 1 µM | remaining binding | 100%
Cc1cc(NC(=O)Nc2c(NC3CCCC3)c3ccccc3oc2=O)ccc1Br | RET | enzyme activity, inhibitor, radiometric | 10 µM | remaining activity | 67.7%
CCCOc1ccc(OC)c(F)c1C(=O)c1ccc(C(=O)N[C@@H]2CNC[C@H]2NC(=O)c2ccc3[nH]ncc3c2)cc1 | RET V804L | enzyme activity, inhibitor | 10 µM | remaining activity | 8%
N[C@H]1CCN(c2nccc(-c3cnn4ncccc34)n2)C1 | RET M918T | binding | 1 µM | remaining binding | 90%
COc1cccc(CNC(=O)c2nc3scc(COCc4ccc(C(=O)O)cc4)c3c(=O)[nH]2)c1 | RET V804M | cell-free assay, competition with immobilised ligand | 1 µM | remaining binding | 95.3%
CC(=O)Nc1cccc2c1CCN(C(=O)CCNC(=O)c1ccsc1)C2 | RET | enzyme activity, inhibitor, radiometric | 10 µM | remaining activity | 90.8%
COc1ccc(CN2C3CC2CN(c2ccc(-c4cc(OCC(C)(C)O)cn5ncc(C#N)c45)cn2)C3)cn1 | Proto-oncogene tyrosine-protein kinase receptor Ret (RET, Homo sapiens, UniProt P07949, L760A) | thermal stability, DSF | 10 µM | ΔTm | 8.7 °C
COc1cc2ncnc(Nc3ccc(Oc4ccccc4)c(C)c3C)c2cc1OC | RET | enzyme activity, inhibitor | 1 µM | inhibition | 17%
CO[C@]1(C(=O)N[C@@H](C)c2ccc(-n3cc(F)cn3)nc2)CC[C@H](c2nc(C)cc(Nc3cc(C)[nH]n3)n2)CC1 | RET V804M | thermal stability, DSF | 10 µM | ΔTm | 8.7 °C
O=C1NC(c2ccccn2)Sc2ccccc21 (centres unmarked) | RET V804M | cell-free assay, competition with immobilised ligand | 1 µM | remaining binding | 86%
COc1cc2ncnc(Nc3ccc(Oc4ccccc4)cc3C)c2cc1OC | Proto-oncogene tyrosine-protein kinase receptor Ret (RET, Homo sapiens, UniProt P07949, Y791F) | enzyme activity, inhibitor | 1 µM | inhibition | 36%
Cc1cccc(NC(=O)CNC(=O)c2ccccc2NS(=O)(=O)c2ccc3[nH]c(=O)[nH]c3c2)c1C | RET | enzyme activity, inhibitor, radiometric | 0.1 µM | remaining activity | 114%
Nc1ncnc2occ(-c3ccc(NC(=O)Nc4cc(C(F)(F)F)ccc4F)cc3)c12 | RET V804L | cell-free assay | 20 µM | remaining signal | 0%
CN(C)c1ncc(F)c(-c2cnn3ncccc23)n1 | RET M918T | binding | 1 µM | remaining binding | 96%
COc1cc(NC(=O)Nc2cc(OC)c3nc(NC(=O)c4ccccc4)sc3c2)cc(OC)c1 | RET | enzyme activity, inhibitor, radiometric | 10 µM | remaining activity | 101%
